Experimental data pooled from the literature.
Each line is one published result; the experiments were not run side by side.
Target: NUAK family SNF1-like kinase 1 (NUAK1, Homo sapiens, UniProt O60285)

SMILES | test | conditions | endpoint | result
Cc1ccc(Nc2nccc(N(C)c3ccc4c(C)n(C)nc4c3)n2)cc1S(N)(=O)=O | enzyme activity, inhibitor | 0.3 µM | inhibition | 14%
c1cc(CN2CCOCC2)cc(Nc2ncc(C3CC3)c(NCCc3c[nH]cn3)n2)c1 | enzyme activity, inhibitor, radiometric | 1 µM | remaining activity | 6%
CNCc1ccccc1-c1csc([C@@H](C)Nc2nc(C)nc3cc(OC)c(OC)cc23)c1 | cell-free assay, competition with immobilised ligand | 1 µM | remaining binding | 97%
CN(c1nccc(-c2cnn3ncccc23)n1)C1CC1 | cell-free assay | 1 µM | remaining signal | 93%
O=C(NCCCNc1ccnc(Nc2cccc(NC(=O)N3CCCC3)c2)n1)C1CCC1 | enzyme activity, inhibitor, radiometric | 1 µM | remaining activity | 87%
CN(C(=O)c1ccccc1)c1cc(N(C)c2ccc3c(c2)CCc2ccc(C(=O)NCCN4CCOCC4)cc2C3=O)ccc1F | cell-free assay, competition with immobilised ligand | 1 µM | remaining binding | 100%
O=C(NCCCNc1nc(Nc2cccc(CN3CCOCC3)c2)ncc1C1CC1)C1CCC1 | enzyme activity, inhibitor, radiometric | 1 µM | remaining activity | 31%
CN(C)C1CCN(CC#Cc2nn(C3CCCC3)c3nc(NCc4ccccc4)ncc23)C1 (stereo not drawn) | enzyme activity, inhibitor, FRET | 10 µM | inhibition | 48%
COc1ccc2c(c1)O[C@@H](c1ccc(OC)c(OC)c1)C[C@H]2NC(=O)C1(c2ccc3c(c2)OC(F)(F)O3)CC1 | cell-free assay, competition with immobilised ligand | 1 µM | remaining binding | 86%
Cc1nn(CC(F)(F)F)cc1Nc1nccc(NCc2ccc(S(N)(=O)=O)cc2)n1 | enzyme activity, inhibitor, radiometric | 1 µM | remaining activity | 94%
CO[C@@H](C)c1c(Nc2ccc([C@H](N(C)C(=O)C3CCS(=O)(=O)CC3)C(F)(F)F)cc2)cnc2cc(Cl)nn12 | cell-free assay, competition with immobilised ligand | 1 µM | remaining binding | 98%
CC/C(=N\NC(=O)NCc1cccc(O)c1)c1ccc(O)c(C)c1O | enzyme activity, inhibitor | 0.1 µM | inhibition | -2.5%
COc1cc(/C=C/C(=O)CC(=O)/C=C/c2ccc(O)c(OC)c2)ccc1O | enzyme activity, inhibitor | 1 µM | activity vs control | 55%
NS(=O)(=O)c1cc(NC(=O)C2(c3ccccc3Cl)CC2)ccc1Oc1cccc(Cl)c1 | cell-free assay, competition with immobilised ligand | 1 µM | remaining binding | 95%
C=CC(=O)Nc1cc(Nc2nccc(Nc3cc(Cl)c(F)cc3C(C)(C)O)n2)c(OC)cc1N1CC[C@@H](N(C)C)C1 | enzyme activity, inhibitor | 1 µM | inhibition | 17%
CNC(=O)c1cc(Oc2ccc(NC(=O)Nc3ccc(Cl)c(C(F)(F)F)c3)cc2)ccn1 | enzyme activity, inhibitor | 10 µM | inhibition | 2%
CCc1ccccc1C(=O)Nc1n[nH]c2c(C)c(F)c(C3C(C#N)=C(C)N(C)C(C)=C3C#N)cc12 | cell-free assay, competition with immobilised ligand | 1 µM | remaining binding | 33%
CCN(CC)CCNC(=O)c1c(C)[nH]c(/C=C2\C(=O)Nc3ccc(F)cc32)c1C | cell-free assay | 0.5 µM | remaining signal | 2.75%
COc1cc(-c2cn(C3CCc4c(F)cccc4N(CC(F)(F)F)C3=O)nn2)ccc1-n1cnc(C)c1 (stereo not drawn) | cell-free assay, competition with immobilised ligand | 1 µM | remaining binding | 100%
Cc1nn(CC(F)(F)F)cc1Nc1ncc(C2CC2)c(NCCc2c[nH]cn2)n1 | enzyme activity, inhibitor, radiometric | 1 µM | remaining activity | 73%
N#CCCc1ccc2c(c1)-c1[nH]c3ccc([N+](=O)[O-])cc3c1CC(=O)N2 | cell-free assay | 0.5 µM | remaining signal | 14.1%
O=C(NCCCNc1nc(Nc2cccc(NC(=O)N3CCCC3)c2)ncc1Br)C1CCC1 | enzyme activity, inhibitor, radiometric | 1 µM | remaining activity | 0%
C#Cc1cccc(Nc2ncnc3cc(OCCOC)c(OCCOC)cc23)c1 | cell-free assay | 0.5 µM | remaining signal | 98%
Cc1nn(CC(F)(F)F)cc1Nc1ncc(Br)c(NCCCNC(=O)C2CCC2)n1 | enzyme activity, inhibitor, radiometric | 1 µM | remaining activity | 22%
N#Cc1ccc(Nc2ccc3[nH]c(=O)[nH]c3c2)c(Cl)c1 | cell-free assay, competition with immobilised ligand | 1 µM | remaining binding | 100%
Brc1cnc(Nc2cccc(CN3CCOCC3)c2)nc1NCCc1c[nH]cn1 | enzyme activity, inhibitor, radiometric | 1 µM | remaining activity | 1%
Nc1ncnc2occ(-c3ccc(NC(=O)Nc4cc(C(F)(F)F)ccc4F)cc3)c12 | cell-free assay, inhibitor | 20 µM | remaining signal | 70%
